Experiments:
[1] = system: L1210; assay: In vitro cytotoxicity against mouse leukemia L1210 cell lines; format: functional, cell-based
[2] = system: Calf thymus DNA; assay: Thermal denaturation of calf thymus DNA at 37 degree C; format: nucleic-acid assay; conditions: Bos taurus
Outline: (§1)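 Calf thymus DNA at 100 μM with ligand at 20 μM (1:5 [PBD]/[DNA] molar ratio), in 10 mM sodium phosphate plus 1 mM EDTA, pH 7.00 ± 0.01. Samples were incubated at 37 °C for 0 h or 18 h before thermal melting. The value is the induced ΔTm against DNA alone, whose Tm is the mean of 10 separate determinations.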

[3] = system: HCT-15; assay: Percent growth inhibition against human colon HCT-15 cell lines at the concentration of 10E-5; format: functional
[4] = system: HCT-15; assay: Percent growth inhibition against human colon HCT-15 cell lines at the concentration of 10E-6; format: functional
[5] = system: A549; assay: Percent growth inhibition against human lung A-549 cell lines at the concentration of 10E-4; format: functional
[6] = system: A549; assay: Percent growth inhibition against human lung A-549 cell lines at the concentration of 10E-6; format: functional
[7] = system: HT-29; assay: Percent growth Inhibition against human colon HT-29 cell lines at the concentration of 10E-6; format: functional
[8] = system: SiHa; assay: Percent growth inhibition against human cervix SiHa cell lines at the concentration of 10E-4; format: functional
[9] = system: SiHa; assay: Percent growth inhibition against human cervix SiHa cell lines at the concentration of 10E-5; format: functional
[10] = system: SiHa; assay: Percent growth inhibition against human cervix SiHa cell lines at the concentration of 10E-6; format: functional
[11] = system: HT-29; assay: Percent growth inhibition against human colon HT-29 cell lines at the concentration of 10E-4; format: functional
[12] = system: HT-29; assay: Percent growth inhibition against human colon HT-29 cell lines at the concentration of 10E-5; format: functional
[13] = system: HOP-62; assay: Percent growth inhibition against human lung HOP-62 cell lines at the concentration of 10E-5; format: functional
[14] = system: HOP-62; assay: Percent growth inhibition against human lung HOP-62 cell lines at the concentration of 10E-6; format: functional
[15] = system: Calf thymus DNA; assay: Thermal denaturation of calf thymus DNA at 0 h at 37 degree C; format: nucleic-acid assay; conditions: Bos taurus; outline: as §1
[16] = system: Calf thymus DNA; assay: Thermal denaturation of calf thymus DNA at 18 hr at 37 degree C; format: nucleic-acid assay; conditions: Bos taurus; outline: as §1
[17] = system: A549; assay: Percent growth inhibition against human lung A-549 cell lines at the concentration of 10E-5; format: functional

ΔTm [15]	ΔTm [16]	SMILES	IC50 [1]	ΔTm [2]	Inhibition [3]	Inhibition [4]	Inhibition [5]	Inhibition [6]	Inhibition [7]	Inhibition [8]	Inhibition [9]	Inhibition [10]	Inhibition [11]	Inhibition [12]	Inhibition [13]	Inhibition [14]	Inhibition [17]
		O=C1c2c(O)ccc(O)c2C(=O)c2c(NCCNCCO)ccc(NCCNCCO)c21 [MITOXANTRONE]	0.1 µM	15.9 °C													
8.9 °C	9.1 °C	COc1cc2c(cc1OCCCC(=O)Nc1cccc3c1C(=O)c1ccccc1C3=O)N=C[C@@H]1CCCN1C2=O			66%	59%	93%	47%	68%	57%	52%	41%	93%	86%	90%	74%	27%
5.1 °C	5.2 °C	COc1cc2c(cc1OCCCCC(=O)Nc1cccc3c1C(=O)c1ccccc1C3=O)N=C[C@@H]1CCCN1C2=O			82%	61%	93%	56%	73%	73%	49%	40%	93%	87%	97%	73%	10%

SMILES	ΔTm [15]	ΔTm [16]	IC50 [1]	ΔTm [2]	Inhibition [3]	Inhibition [4]	Inhibition [5]	Inhibition [6]	Inhibition [7]	Inhibition [8]	Inhibition [9]	Inhibition [10]	Inhibition [11]	Inhibition [12]	Inhibition [13]	Inhibition [14]	Inhibition [17]
COc1cc2c(cc1O)N=C[C@@H]1CCCN1C2=O	0.3 °C																

Reference: ChEMBL document CHEMBL1137037, “Pyrrolo[2,1-c][1,4]benzodiazepine-anthraquinone conjugates. Synthesis, DNA binding and cytotoxicity” (Bioorg Med Chem Lett, 2004)
